Measurements from ChEMBL document CHEMBL4732060, “Cytotoxic triterpenoid-safirinium conjugates target the endoplasmic reticulum” (Eur J Med Chem, 2021).
Activity calls are given as the source filed them. No cut-off for these calls is given here.

What was measured:
[1] = test system: NIH3T3; experiment: Cytotoxicity against mouse NIH3T3 cells assessed as reduction in cell viability upto 30 uM measured after 72 hrs by SRB assay; assay type: cell-based; conditions: nih3t3, 72 h
Procedure, shortened: (§1)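 Sulforhodamine B assay on human tumour lines A375 (epithelial melanoma), HT29 (colorectal adenocarcinoma), MCF-7 (breast adenocarcinoma), A2780 (ovarian carcinoma) and FaDu (squamous cell carcinoma). Non-malignant NIH 3T3 (mouse fibroblasts) and HEK293 (human embryonic kidney) cells were also tested. EC50 values are given as mean ± standard mean error.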

[2] = test system: A-375; experiment: Cytotoxicity against human A-375 cells assessed as reduction in cell viability upto 30 uM measured after 72 hrs by SRB assay; assay type: functional, cell-based; conditions: dose microM <=30, time 72.0 hrs; procedure, shortened: as §1
[3] = test system: A2780; experiment: Cytotoxicity against human A2780 cells assessed as reduction in cell viability upto 30 uM measured after 72 hrs by SRB assay; assay type: functional, cell-based; conditions: dose microM <=30, time 72.0 hrs; procedure, shortened: as §1
[4] = test system: MCF7; experiment: Cytotoxicity against human MCF7 cells assessed as reduction in cell viability measured after 72 hrs by SRB assay; assay type: functional, cell-based; conditions: MCF7, 72 h
[5] = test system: HT-29; experiment: Cytotoxicity against human HT-29 cells assessed as reduction in cell viability measured after 72 hrs by SRB assay; assay type: functional, cell-based; conditions: HT-29, 72 h
[6] = test system: NIH3T3; experiment: Cytotoxicity against mouse NIH3T3 cells assessed as reduction in cell viability measured after 72 hrs by SRB assay; assay type: cell-based; conditions: NIH3T3, 72 h; procedure, shortened: as §1
[7] = test system: HEK293; experiment: Cytotoxicity against human HEK293 cells assessed as reduction in cell viability upto 30 uM measured after 72 hrs by SRB assay; assay type: cell-based; conditions: hek293, 72 h; procedure, shortened: as §1
[8] = Drug uptake in human A-375 cells measured after 24 hrs by fluorescence imaging analysis; assay type: ADME, cell-based; conditions: a-375, 24 h
Procedure, shortened: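 Fluorescence imaging of cells after a prolonged 24 h incubation with compound, to judge entry into the cells.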

[9] = test system: FaDu; experiment: Cytotoxicity against human FaDu cells assessed as reduction in cell viability upto 30 uM measured after 72 hrs by SRB assay; assay type: functional, cell-based; conditions: dose microM <=30, time 72.0 hrs; procedure, shortened: as §1
[10] = test system: A-375; experiment: Cytotoxicity against human A-375 cells assessed as reduction in cell viability measured after 72 hrs by SRB assay; assay type: functional, cell-based; conditions: A-375, 72 h
[11] = test system: MCF7; experiment: Cytotoxicity against human MCF7 cells assessed as reduction in cell viability upto 30 uM measured after 72 hrs by SRB assay; assay type: functional, cell-based; conditions: dose microM <=30, time 72.0 hrs; procedure, shortened: as §1
[12] = test system: A2780; experiment: Cytotoxicity against human A2780 cells assessed as reduction in cell viability measured after 72 hrs by SRB assay; assay type: functional, cell-based; conditions: A2780, 72 h
[13] = test system: FaDu; experiment: Cytotoxicity against human FaDu cells assessed as reduction in cell viability measured after 72 hrs by SRB assay; assay type: functional, cell-based
[14] = test system: HT-29; experiment: Cytotoxicity against human HT-29 cells assessed as reduction in cell viability upto 30 uM measured after 72 hrs by SRB assay; assay type: functional, cell-based; conditions: dose microM <=30, time 72.0 hrs; procedure, shortened: as §1
[15] = test system: HEK293; experiment: Cytotoxicity against human HEK293 cells assessed as reduction in cell viability measured after 72 hrs by SRB assay; assay type: ADME, cell-based; conditions: HEK293, 72 h

SMILES	Activity [1]	Activity [2]	Activity [3]	EC50 [4]	EC50 [5]	EC50 [6]	Activity [7]	Drug uptake [8]	Activity [9]	EC50 [10]	Activity [11]	EC50 [12]	EC50 [13]	Activity [14]	EC50 [15]
CC1=CC(C)=C(C(=O)[O-])C2=N[N+]3(CCOCC3)CN12	Non-Toxic	inactive	inactive	> 30 µM	> 30 µM	> 30 µM	Non-Toxic	Not Active	inactive	> 30 µM	inactive	> 30 µM	> 30 µM	inactive	–
CC[N+]1(CC)CN2C(=N1)C(C(=O)N1CCN(C(=O)[C@]34CC[C@@H](C)[C@H](C)[C@H]3C3=CC[C@@H]5[C@@]6(C)CC[C@H](OC(C)=O)C(C)(C)[C@@H]6CC[C@@]5(C)[C@]3(C)CC4)CC1)=Cc1ccccc12	–	–	–	10.2 µM	> 30 µM	> 30 µM	–	–	–	21.4 µM	–	9 µM	18.3 µM	–	–
CC[N+]1(CC)CN2C(=N1)C(C(=O)[O-])=Cc1ccccc12	–	–	–	–	–	–	–	Not Active	–	–	–	–	–	–	–
CC[N+]1(CC)CN2C(C)=CC(C)=C(C(=O)[O-])C2=N1	Non-Toxic	inactive	inactive	> 30 µM	> 30 µM	> 30 µM	Non-Toxic	Not Active	inactive	> 30 µM	inactive	> 30 µM	> 30 µM	inactive	–
CC1=CC(C)=C(C(=O)[O-])C2=N[N+]3(CCCC3)CN12	Non-Toxic	inactive	inactive	> 30 µM	> 30 µM	> 30 µM	Non-Toxic	Not Active	inactive	> 30 µM	inactive	> 30 µM	> 30 µM	inactive	–
CC[N+]1(CC)CN2C(=N1)C(C(=O)NCCNC(=O)[C@]13CC[C@@H](C)[C@H](C)[C@H]1C1=CC[C@@H]4[C@@]5(C)CC[C@H](OC(C)=O)C(C)(C)[C@@H]5CC[C@@]4(C)[C@]1(C)CC3)=Cc1ccccc12	–	–	–	11.7 µM	22.1 µM	3.6 µM	–	–	–	13.8 µM	–	11.2 µM	10.2 µM	–	–
CCN(CC)c1ccc2c(-c3ccccc3C(=O)O)c3ccc(=[N+](CC)CC)cc-3oc2c1 [RHODAMINE]	–	–	–	> 30 µM	> 30 µM	> 30 µM	–	–	–	> 30 µM	–	> 30 µM	> 30 µM	–	> 30 µM
CC[N+]1(CC)CN2C(=N1)C(C(=O)NCCNC(=O)[C@]13CC[C@@H](C(C)=O)[C@@H]1C1=CC[C@@H]4[C@@]5(C)CC[C@H](OC(C)=O)C(C)(C)[C@@H]5CC[C@@]4(C)[C@]1(C)CC3)=Cc1ccccc12	–	–	–	15.7 µM	> 30 µM	21.3 µM	–	–	–	16.6 µM	–	20.8 µM	16.1 µM	–	–
CCCCCCCC[N+]1(CCCCCCCC)CN2C(C)=CC(C)=C(C(=O)[O-])C2=N1	Non-Toxic	inactive	inactive	> 30 µM	> 30 µM	> 30 µM	Non-Toxic	Not Active	inactive	> 30 µM	inactive	> 30 µM	> 30 µM	inactive	–
CC[N+]1(CC)CN2C(=N1)C(C(=O)NCCNC(=O)[C@]13CCC(C)(C)C[C@H]1C1=CC[C@@H]4[C@@]5(C)CC[C@H](OC(C)=O)C(C)(C)[C@@H]5CC[C@@]4(C)[C@]1(C)CC3)=Cc1ccccc12	–	–	–	21.8 µM	25 µM	28.5 µM	–	–	–	19 µM	–	24.2 µM	27.1 µM	–	–
C=C(C)[C@@H]1CC[C@]2(C(=O)N3CCN(C(=O)C4=C(C)C=C(C)N5C[N+](CCCCCCCCCCCC)(CCCCCCCCCCCC)N=C45)CC3)CC[C@]3(C)[C@H](CC[C@@H]4[C@@]5(C)CC[C@H](OC(C)=O)C(C)(C)[C@@H]5CC[C@]43C)[C@@H]12	–	–	–	15.7 µM	24.9 µM	> 30 µM	–	–	–	16.8 µM	–	11 µM	10.7 µM	–	13.3 µM
COc1cccc2c1C(=O)c1c(O)c3c(c(O)c1C2=O)C[C@@](O)(C(=O)CO)C[C@@H]3O[C@H]1C[C@H](N)[C@H](O)[C@H](C)O1 [DOXORUBICIN]	–	–	–	1.1 µM	0.9 µM	0.4 µM	–	–	–	–	–	0.01 µM	–	–	–
C=C(C)[C@@H]1CC[C@]2(C(=O)N3CCN(C(=O)C4=C(C)C=C(C)N5C[N+](CC)(CC)N=C45)CC3)CC[C@]3(C)[C@H](CC[C@@H]4[C@@]5(C)CC[C@H](OC(C)=O)C(C)(C)[C@@H]5CC[C@]43C)[C@@H]12	–	–	–	26.3 µM	> 30 µM	22.4 µM	–	–	–	26.2 µM	–	21.6 µM	> 30 µM	–	–
C=C(C)[C@@H]1CC[C@]2(C(=O)NCCNC(=O)C3=Cc4ccccc4N4C[N+](CC)(CC)N=C34)CC[C@]3(C)C(=CC[C@@H]4[C@@]5(C)CC[C@H](OC(C)=O)C(C)(C)[C@@H]5CC[C@]43C)[C@H]12	–	–	–	17.6 µM	26.8 µM	17.4 µM	–	–	–	18.6 µM	–	18.3 µM	12.3 µM	–	13.6 µM
CC1=CC(C)=C(C(=O)[O-])C2=N[N+]3(CCN(C)CC3)CN12	Non-Toxic	inactive	inactive	> 30 µM	> 30 µM	> 30 µM	Non-Toxic	Not Active	inactive	> 30 µM	inactive	> 30 µM	> 30 µM	inactive	–
CC1=CC(C)=C(C(=O)[O-])C2=N[N+](C)(C)CN12	Non-Toxic	inactive	inactive	> 30 µM	> 30 µM	> 30 µM	Non-Toxic	Not Active	inactive	> 30 µM	inactive	> 30 µM	> 30 µM	inactive	–
CC1=CC(C)=C(C(=O)[O-])C2=N[N+]3(CCCCC3)CN12	Non-Toxic	inactive	inactive	> 30 µM	> 30 µM	> 30 µM	Non-Toxic	Not Active	inactive	> 30 µM	inactive	> 30 µM	> 30 µM	inactive	–
CCCCCC[N+]1(CCCCCC)CN2C(C)=CC(C)=C(C(=O)[O-])C2=N1	Non-Toxic	inactive	inactive	> 30 µM	> 30 µM	> 30 µM	Non-Toxic	Not Active	inactive	> 30 µM	inactive	> 30 µM	> 30 µM	inactive	–
CC[N+]1(CC)CN2C(=N1)C(C(=O)N1CCN(C(=O)[C@]34CCC(C)(C)C[C@H]3C3=CC[C@@H]5[C@@]6(C)CC[C@H](OC(C)=O)C(C)(C)[C@@H]6CC[C@@]5(C)[C@]3(C)CC4)CC1)=Cc1ccccc12	–	–	–	19.8 µM	26.2 µM	18.4 µM	–	–	–	21.4 µM	–	21.4 µM	18.1 µM	–	–
CCCCCCCCCCCC[N+]1(CCCCCCCCCCCC)CN2C(C)=CC(C)=C(C(=O)[O-])C2=N1	Non-Toxic	inactive	inactive	> 30 µM	> 30 µM	> 30 µM	Non-Toxic	Not Active	inactive	> 30 µM	inactive	> 30 µM	> 30 µM	inactive	–
CC[N+]1(CC)CN2C(=N1)C(C(=O)N1CCN(C(=O)[C@]34CC[C@@H](C(C)=O)[C@@H]3C3=CC[C@@H]5[C@@]6(C)CC[C@H](OC(C)=O)C(C)(C)[C@@H]6CC[C@@]5(C)[C@]3(C)CC4)CC1)=Cc1ccccc12	–	–	–	13.2 µM	22.2 µM	3 µM	–	–	–	15 µM	–	10.9 µM	13.3 µM	–	–
